Experimental data reported in ChEMBL document CHEMBL1828602, “CNS and antimalarial activity of synthetic meridianin and psammopemmin analogs” (Bioorg Med Chem, 2011).

Tests used:
[1] = Inhibition of PKA
SH-SY5Y = assay: Cytotoxicity against human SH-SY5Y cells by MTS assay; format: cell-based
[2] = target: T1, Muscarinic acetylcholine receptor M5 (Homo sapiens, UniProt P08912); assay: Displacement of [3H]QNB from muscarinic acetylcholine M5 receptor after 1.5 hrs by scintillation counting
T1 sequence (P08912 whole entry): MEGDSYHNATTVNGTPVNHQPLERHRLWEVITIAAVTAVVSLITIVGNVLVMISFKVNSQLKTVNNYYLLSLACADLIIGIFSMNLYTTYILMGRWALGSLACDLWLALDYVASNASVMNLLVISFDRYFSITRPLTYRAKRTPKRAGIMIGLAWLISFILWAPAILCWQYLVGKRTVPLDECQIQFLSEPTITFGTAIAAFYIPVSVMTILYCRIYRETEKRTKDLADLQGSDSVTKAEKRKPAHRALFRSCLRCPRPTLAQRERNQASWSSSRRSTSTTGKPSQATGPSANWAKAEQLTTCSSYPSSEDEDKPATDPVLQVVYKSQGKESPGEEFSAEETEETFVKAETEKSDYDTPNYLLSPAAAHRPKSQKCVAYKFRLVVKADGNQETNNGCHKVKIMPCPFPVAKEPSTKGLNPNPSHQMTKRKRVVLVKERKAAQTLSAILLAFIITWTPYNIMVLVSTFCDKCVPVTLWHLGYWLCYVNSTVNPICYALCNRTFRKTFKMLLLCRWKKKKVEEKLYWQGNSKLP

[3] = target: 5-hydroxytryptamine receptor 1D (Homo sapiens, UniProt P28221); assay: Displacement of [3H]5-carboximidotryptamine from 5-HT1D receptor after 1.5 hrs by scintillation counting
HEp-2 = assay: Cytotoxicity against human Hep2 cells; format: cell-based
Plasmodium falciparum = assay: Antimalarial activity against transgenic Plasmodium falciparum 3D7 infected in human A positive erythrocytes after 72 hrs by luciferase reporter gene assay; format: functional, organism-based; conditions: 3D7, 72 h
Summary of the method: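 Luciferase-expressing P. falciparum 3D7 kept in RPMI 1640 without phenol red, 10% heat-inactivated A+ human plasma, 4% washed A+ erythrocytes, 90% N2/5% O2/5% CO2, 37 °C. Ring-stage cultures (>70% rings) diluted to 0.5% parasitemia, 1.5% hematocrit. Eleven-point duplicate twofold series, final 100 to 0.098 µg/mL. Incubated 72 h, frozen at −20 °C, lysed, luminescence read (5 s integration). IC50 by nonlinear regression.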

[4] = target: Cyclin-dependent kinase 5 (Homo sapiens, UniProt Q00535); assay: Inhibition of CDK5
[5] = target: T2, 5-hydroxytryptamine receptor 2C (Homo sapiens, UniProt P28335); assay: Displacement of [3H]mesulergine from 5-HT2C receptor after 1.5 hrs by scintillation counting
T2 sequence (P28335 whole entry): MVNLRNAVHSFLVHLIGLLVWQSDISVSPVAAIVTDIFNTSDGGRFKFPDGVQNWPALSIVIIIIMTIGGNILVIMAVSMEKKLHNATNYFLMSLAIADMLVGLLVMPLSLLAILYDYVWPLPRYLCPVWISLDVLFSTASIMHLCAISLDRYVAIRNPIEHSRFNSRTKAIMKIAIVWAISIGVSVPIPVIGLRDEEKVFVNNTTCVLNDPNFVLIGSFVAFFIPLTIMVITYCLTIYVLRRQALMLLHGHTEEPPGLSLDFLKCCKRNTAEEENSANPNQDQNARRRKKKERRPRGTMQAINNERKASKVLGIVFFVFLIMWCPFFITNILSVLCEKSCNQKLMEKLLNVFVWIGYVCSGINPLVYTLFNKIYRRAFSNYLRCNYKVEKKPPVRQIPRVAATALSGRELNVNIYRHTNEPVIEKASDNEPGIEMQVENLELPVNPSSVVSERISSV

D(1B) dopamine receptor = D(1B) dopamine receptor (Homo sapiens, UniProt P21918); assay: Displacement of [3H][…] from dopamine D5 receptor after 1.5 hrs by scintillation counting
[6] = Inhibition of pig brain CK1delta/epsilon assessed as RRKHAAIGSpAYSITA phosphorylation using [33P]gamma-ATP after 30 mins by scintillation counting; parameters: species or system Sus scrofa
[7] = target: 5-hydroxytryptamine receptor 5A (Homo sapiens, UniProt P47898); assay: Displacement of [3H]LSD from 5-HT5A receptor after 1.5 hrs by scintillation counting
[8] = target: Sodium-dependent dopamine transporter (Homo sapiens, UniProt Q01959); assay: Displacement of [3H]WIN35428 from DAT after 1.5 hrs by scintillation counting
[9] = target: 5-hydroxytryptamine receptor 7 (Homo sapiens, UniProt P34969); assay: Displacement of [3H]LSD from 5-HT7 receptor after 1.5 hrs by scintillation counting
[10] = target: Cyclin-dependent kinase 2/cyclin A (Homo sapiens, UniProt P24941); assay: Inhibition of human recombinant CDK2/cyclin A expressed in insect cells assessed as histone phosphorylation using [33P]gamma-ATP after 30 mins by scintillation counting
CDK9/cyclin T1 = CDK9/cyclin T1 (Homo sapiens, UniProt P50750); assay: Inhibition of human recombinant CDK9/cyclin T expressed in insect cells assessed as pRB fragment (773 to 928) phosphorylation using [33P]gamma-ATP after 30 mins by scintillation counting
[11] = Cytotoxicity against mouse LMM3 cells; format: cell-based
[12] = target: T3, 5-hydroxytryptamine receptor 1A (Homo sapiens, UniProt P08908); assay: Displacement of [3H]8-OH-DPAT from 5-HT1A receptor after 1.5 hrs by scintillation counting
T3 sequence (P08908 whole entry): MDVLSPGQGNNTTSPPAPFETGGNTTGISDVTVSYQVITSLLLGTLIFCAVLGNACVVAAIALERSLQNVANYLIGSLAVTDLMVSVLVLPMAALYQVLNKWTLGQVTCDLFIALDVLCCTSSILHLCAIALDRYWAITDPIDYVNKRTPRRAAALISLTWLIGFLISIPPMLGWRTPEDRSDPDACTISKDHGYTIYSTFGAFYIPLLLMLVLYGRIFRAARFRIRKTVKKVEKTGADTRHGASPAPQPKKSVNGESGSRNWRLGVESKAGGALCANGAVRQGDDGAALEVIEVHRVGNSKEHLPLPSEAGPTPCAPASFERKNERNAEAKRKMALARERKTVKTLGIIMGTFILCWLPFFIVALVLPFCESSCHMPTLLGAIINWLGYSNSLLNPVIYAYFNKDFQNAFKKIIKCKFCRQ

[13] = target: 5-hydroxytryptamine receptor 2B (Homo sapiens, UniProt P41595); assay: Displacement of [3H]LSD from 5-HT2B receptor after 1.5 hrs by scintillation counting
A549 = assay: Cytotoxicity against human A549 cells after 72 hrs; format: cell-based
Summary of the method: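 A549 cells at 12,000 per well in DMEM F12 (no HEPES or phenol red) with 2% FBS and 1% penicillin–streptomycin, preincubated 24 h at 37 °C, 5% CO2. Compounds then added, 72 h incubation. Viability by MTS-type tetrazolium reagent, 1 h at 37 °C, absorbance at 490 nm. IC50 determined.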

HT-29 = assay: Cytotoxicity against human HT-29 cells; format: cell-based
[14] = Inhibition of PKG

D(1B) dopamine receptor, sequence (P21918 whole entry): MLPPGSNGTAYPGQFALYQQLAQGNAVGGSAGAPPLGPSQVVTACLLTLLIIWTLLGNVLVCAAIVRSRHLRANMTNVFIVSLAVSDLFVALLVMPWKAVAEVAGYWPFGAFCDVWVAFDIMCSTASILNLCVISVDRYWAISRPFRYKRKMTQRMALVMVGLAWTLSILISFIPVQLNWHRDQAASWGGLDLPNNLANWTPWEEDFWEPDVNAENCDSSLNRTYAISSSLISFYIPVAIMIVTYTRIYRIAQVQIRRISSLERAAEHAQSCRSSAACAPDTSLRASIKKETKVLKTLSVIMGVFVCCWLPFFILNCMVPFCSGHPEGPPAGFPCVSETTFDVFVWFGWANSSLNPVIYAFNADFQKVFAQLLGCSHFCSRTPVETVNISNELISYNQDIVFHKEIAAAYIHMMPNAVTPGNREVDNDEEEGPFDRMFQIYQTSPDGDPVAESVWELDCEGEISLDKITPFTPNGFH
5-hydroxytryptamine receptor 1D, sequence (P28221 whole entry): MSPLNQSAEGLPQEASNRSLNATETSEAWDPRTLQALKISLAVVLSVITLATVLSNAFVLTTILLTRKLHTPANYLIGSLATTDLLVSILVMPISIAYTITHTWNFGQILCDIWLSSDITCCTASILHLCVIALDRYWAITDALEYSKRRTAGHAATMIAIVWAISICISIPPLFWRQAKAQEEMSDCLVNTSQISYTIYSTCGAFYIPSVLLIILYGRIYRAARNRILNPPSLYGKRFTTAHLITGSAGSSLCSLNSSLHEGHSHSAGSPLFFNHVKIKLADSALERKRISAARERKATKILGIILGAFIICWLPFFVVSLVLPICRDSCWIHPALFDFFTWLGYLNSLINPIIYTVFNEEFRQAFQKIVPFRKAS
5-hydroxytryptamine receptor 7, sequence (P34969 whole entry): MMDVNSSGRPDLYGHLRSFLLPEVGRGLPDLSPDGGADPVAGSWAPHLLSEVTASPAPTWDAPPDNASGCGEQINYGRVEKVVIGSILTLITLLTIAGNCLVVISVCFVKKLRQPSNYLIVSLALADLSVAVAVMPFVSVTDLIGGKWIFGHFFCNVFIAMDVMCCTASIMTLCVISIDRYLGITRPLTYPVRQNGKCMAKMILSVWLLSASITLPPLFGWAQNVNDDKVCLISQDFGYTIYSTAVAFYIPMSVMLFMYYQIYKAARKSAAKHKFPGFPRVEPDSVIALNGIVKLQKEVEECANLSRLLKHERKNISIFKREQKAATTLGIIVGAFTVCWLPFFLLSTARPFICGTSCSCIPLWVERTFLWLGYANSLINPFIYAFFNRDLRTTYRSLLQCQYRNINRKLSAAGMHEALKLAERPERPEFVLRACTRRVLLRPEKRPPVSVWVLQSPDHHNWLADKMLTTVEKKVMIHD
5-hydroxytryptamine receptor 2B, sequence (P41595 whole entry): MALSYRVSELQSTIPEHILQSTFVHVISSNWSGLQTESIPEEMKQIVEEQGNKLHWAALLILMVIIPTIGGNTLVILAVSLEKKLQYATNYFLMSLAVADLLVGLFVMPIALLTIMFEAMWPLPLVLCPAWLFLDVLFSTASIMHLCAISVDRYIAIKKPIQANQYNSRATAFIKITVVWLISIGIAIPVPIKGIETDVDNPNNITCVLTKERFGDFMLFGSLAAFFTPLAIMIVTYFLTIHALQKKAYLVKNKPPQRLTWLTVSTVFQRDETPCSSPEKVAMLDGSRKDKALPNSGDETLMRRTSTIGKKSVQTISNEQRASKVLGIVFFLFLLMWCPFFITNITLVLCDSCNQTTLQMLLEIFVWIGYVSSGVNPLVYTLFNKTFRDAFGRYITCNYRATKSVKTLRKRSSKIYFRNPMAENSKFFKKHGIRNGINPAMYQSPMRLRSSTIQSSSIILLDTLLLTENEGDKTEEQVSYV
5-hydroxytryptamine receptor 5A, sequence (P47898 whole entry): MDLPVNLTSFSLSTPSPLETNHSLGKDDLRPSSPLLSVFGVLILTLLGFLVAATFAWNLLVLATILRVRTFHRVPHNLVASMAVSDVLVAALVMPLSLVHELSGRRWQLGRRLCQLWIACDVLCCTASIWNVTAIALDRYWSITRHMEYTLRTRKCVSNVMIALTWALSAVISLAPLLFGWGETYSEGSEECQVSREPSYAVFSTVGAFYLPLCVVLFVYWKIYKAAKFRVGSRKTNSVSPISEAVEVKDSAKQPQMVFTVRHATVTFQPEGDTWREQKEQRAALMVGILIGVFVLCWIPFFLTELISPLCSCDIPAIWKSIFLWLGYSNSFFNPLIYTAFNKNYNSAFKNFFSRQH
Sodium-dependent dopamine transporter, sequence (Q01959 whole entry): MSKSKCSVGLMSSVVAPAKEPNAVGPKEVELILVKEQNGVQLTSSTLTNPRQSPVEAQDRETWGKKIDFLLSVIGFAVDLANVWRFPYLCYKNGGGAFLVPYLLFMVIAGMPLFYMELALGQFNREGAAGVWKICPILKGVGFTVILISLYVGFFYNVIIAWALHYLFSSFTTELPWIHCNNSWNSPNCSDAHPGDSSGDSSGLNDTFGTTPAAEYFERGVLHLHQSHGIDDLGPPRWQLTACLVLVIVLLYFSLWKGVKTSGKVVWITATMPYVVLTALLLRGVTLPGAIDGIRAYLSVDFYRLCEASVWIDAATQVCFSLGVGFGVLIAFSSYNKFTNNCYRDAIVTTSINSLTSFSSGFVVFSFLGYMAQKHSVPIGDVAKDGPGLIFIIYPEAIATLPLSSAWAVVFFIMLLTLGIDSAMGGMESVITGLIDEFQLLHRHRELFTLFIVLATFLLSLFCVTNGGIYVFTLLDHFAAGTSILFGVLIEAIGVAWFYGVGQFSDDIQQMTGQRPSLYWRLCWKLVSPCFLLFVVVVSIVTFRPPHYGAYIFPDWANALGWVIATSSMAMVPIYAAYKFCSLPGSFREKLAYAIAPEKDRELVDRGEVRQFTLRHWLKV
Cyclin-dependent kinase 5, sequence (Q00535 whole entry): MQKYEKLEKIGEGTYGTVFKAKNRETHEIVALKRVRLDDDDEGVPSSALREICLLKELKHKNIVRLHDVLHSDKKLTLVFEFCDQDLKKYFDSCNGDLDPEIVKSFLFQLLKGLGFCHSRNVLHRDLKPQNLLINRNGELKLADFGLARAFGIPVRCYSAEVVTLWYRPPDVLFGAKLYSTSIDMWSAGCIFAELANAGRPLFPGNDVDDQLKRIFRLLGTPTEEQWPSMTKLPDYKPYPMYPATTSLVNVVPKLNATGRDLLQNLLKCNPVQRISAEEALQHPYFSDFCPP
CDK9/cyclin T1, sequence (O60563 whole entry, the tested form may be a part): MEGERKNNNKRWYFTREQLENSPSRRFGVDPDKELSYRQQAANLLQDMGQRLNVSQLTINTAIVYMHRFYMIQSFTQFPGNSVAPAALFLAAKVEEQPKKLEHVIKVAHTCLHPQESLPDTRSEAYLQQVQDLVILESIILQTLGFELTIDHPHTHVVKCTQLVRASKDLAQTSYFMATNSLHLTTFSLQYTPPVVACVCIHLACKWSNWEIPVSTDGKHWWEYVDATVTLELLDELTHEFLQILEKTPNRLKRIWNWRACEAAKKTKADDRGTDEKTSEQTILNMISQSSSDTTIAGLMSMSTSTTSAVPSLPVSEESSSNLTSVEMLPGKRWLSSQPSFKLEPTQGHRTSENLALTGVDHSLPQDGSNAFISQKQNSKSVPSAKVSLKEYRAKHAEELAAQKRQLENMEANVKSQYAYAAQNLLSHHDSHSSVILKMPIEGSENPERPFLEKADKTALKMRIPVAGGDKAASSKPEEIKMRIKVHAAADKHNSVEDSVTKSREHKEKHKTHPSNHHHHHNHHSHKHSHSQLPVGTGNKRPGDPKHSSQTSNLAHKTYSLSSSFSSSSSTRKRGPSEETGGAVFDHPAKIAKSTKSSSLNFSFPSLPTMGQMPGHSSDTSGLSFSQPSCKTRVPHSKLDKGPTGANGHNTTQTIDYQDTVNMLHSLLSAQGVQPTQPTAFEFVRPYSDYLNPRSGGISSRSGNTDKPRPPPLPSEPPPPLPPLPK
CDK9/cyclin T1, sequence (P50750 whole entry, the tested form may be a part): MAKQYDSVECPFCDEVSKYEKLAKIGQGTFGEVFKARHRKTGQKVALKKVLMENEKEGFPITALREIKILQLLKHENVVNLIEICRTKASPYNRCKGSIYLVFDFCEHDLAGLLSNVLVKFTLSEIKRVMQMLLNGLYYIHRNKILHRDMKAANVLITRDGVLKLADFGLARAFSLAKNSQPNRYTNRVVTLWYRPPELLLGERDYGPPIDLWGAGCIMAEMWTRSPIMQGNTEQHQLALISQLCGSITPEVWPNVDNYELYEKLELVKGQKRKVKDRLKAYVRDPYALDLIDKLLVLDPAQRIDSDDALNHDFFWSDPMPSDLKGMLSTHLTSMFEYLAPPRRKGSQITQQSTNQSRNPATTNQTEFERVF

Row | Ki [2] [µM] | Ki [3] [µM] | IC50 (Plasmodium falciparum) [µM] | Ki [5] [µM] | Ki (D(1B) dopamine receptor) [µM] | IC50 [7] [µM] | IC50 [9] [µM] | Ki [12] [µM] | Ki [13] [µM] | IC50 [2] [µM] | IC50 [5] [µM] | IC50 [8] [µM] | IC50 [12] [µM] | IC50 [13] [µM] | SMILES | IC50 (A549; Homo sapiens, A549, 72 h) [µM] | also measured
1 | > 10 | > 10 | 12 | > 10 | > 10 | > 10 | > 10 | 0.684 | 0.15 | – | – | – | – | – | Nc1nccc(-c2c[nH]c3cccc(O)c23)n1 [MERIDIANIN A] | 15 | IC50 [1]: 11 µM; IC50 (SH-SY5Y): > 30 µM; IC50 (HEp-2): > 100 µM; IC50 [4]: 3.5 µM; IC50 [6]: 1.1 µM; Ki [8]: 2.35 µM; IC50 [10]: 3.1 µM; IC50 (CDK9/cyclin T1): 2.4 µM; IC50 [11]: > 100 µM; IC50 (HT-29): > 100 µM; IC50 [14]: 200 µM
2 | – | > 10 | > 33 | – | > 10 | > 10 | > 10 | – | – | > 10 | > 10 | > 10 | > 10 | > 10 | Nc1nc(Br)ncc1-c1c[nH]c2cccc(O)c12 [PSAMMOPEMMIN A] | > 219 | –
3 | – | – | 200 | – | – | – | – | – | – | – | – | – | – | – | CCN(CC)c1nccc(-c2c[nH]c3cc(Cl)ccc23)n1 [MERIDOQUIN] | > 333 | –
4 | – | > 10 | 40 | > 10 | > 10 | – | – | 1.35 | 0.088 | > 10 | – | > 10 | – | – | COc1cccc2[nH]cc(-c3ccnc(N)n3)c12 | > 420 | Ki [7]: 1.53 µM; Ki [9]: 1.99 µM
5 | – | – | – | – | – | – | – | – | – | – | – | – | – | – | CC1=C[C@H]2O[C@@H]3C[C@H]4OC(=O)/C=C\C=C\[C@H]([C@@H](C)O)OCC/C(C)=C/C(=O)OC[C@@]2(CC1)[C@]4(C)[C@]31CO1 [RORIDIN E] | – | IC50 (A549; a549): < 9.7 µM
6 | 7.04 | – | > 38 | – | > 10 | > 10 | > 10 | – | – | – | > 10 | > 10 | > 10 | > 10 | Nc1nc(Cl)ncc1-c1c[nH]c2cccc(O)c12 | > 256 | IC50 [3]: > 10 µM
